Measurements: ChEMBL document CHEMBL2380254, “Optimization of tocotrienols as antiproliferative and antimigratory leads” (Eur J Med Chem, 2013)

Key:
MCF7 [1] = experiment: Antiproliferative activity against human MCF7 cells by MTT assay; assay type: functional, cell-based
Outline: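 Cells plated at 8 × 10^3/well (MDA-MB-231) or 10^4/well (MCF7) in 96-well plates. Compounds fed in media with 5% FBS (MDA-MB-231) or 1% FBS (MCF7). MTT read-out of viable cells.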

[2] = Growth inhibition of human Hs 578T cells assessed as cell growth at 10 uM after 48 hrs by sulforhodamine B assay; assay type: functional; conditions: read-out: Activity
Outline: (§1)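 NCI-60 single-dose screen at 10 µM: cells in RPMI 1640 with 5% FBS, preincubated 24 h, then exposed 48 h at 37 °C. TCA fixation (16% final for suspension cells), SRB staining, absorbance 515 nm. Percent growth relative to time-zero and untreated control plates; negative values indicate cell kill.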

MCF7 [3] = experiment: Growth inhibition of human MCF7 cells assessed as cell growth at 10 uM after 48 hrs by sulforhodamine B assay; assay type: functional; conditions: MCF7, 48 h, read-out: Activity
Outline: (§2)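 Single-dose NCI-60 screen: adherent cells in RPMI 1640 with 5% FBS were exposed to 10 µM for 48 h at 37 °C after a 24 h preincubation. They were fixed in situ with cold TCA (10% final), stained with 0.4% SRB in 1% acetic acid, solubilized in 10 mM Tris base, and read at 515 nm. Percent growth was taken relative to time-zero and control plates.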

786-0 = experiment: Growth inhibition of human 786-0 cells assessed as cell growth at 10 uM after 48 hrs by sulforhodamine B assay; assay type: functional; conditions: 786-0, 48 h, read-out: Activity; outline: as §1
[4] = Growth inhibition of human NCI-ADR-RES cells assessed as cell growth at 10 uM after 48 hrs by sulforhodamine B assay; assay type: functional; conditions: read-out: Activity; outline: as §2
OVCAR-3 = experiment: Growth inhibition of human OVCAR3 cells assessed as cell growth at 10 uM after 48 hrs by sulforhodamine B assay; assay type: functional; conditions: OVCAR-3, 48 h, read-out: Activity; outline: as §2
UACC-62 [5] = experiment: Growth inhibition of human UACC62 cells assessed as cell growth at 10 uM after 48 hrs by sulforhodamine B assay; assay type: functional; conditions: UACC-62, 48 h, read-out: Activity
Outline: (§3)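 Single-dose NCI-60 test at 10 µM. Cells were grown in RPMI 1640 with 5% FBS and 2 mM L-glutamine, preincubated 24 h, with T0 plates TCA-fixed. Exposure was 48 h at 37 °C, 5% CO2. Cells were fixed with cold TCA (final 10%, 4 °C, 60 min), stained with SRB and read at 515 nm. Percent growth was taken relative to T0 and untreated control; negative values denote cell kill.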

U-251 = experiment: Growth inhibition of human U251 cells assessed as cell growth at 10 uM after 48 hrs by sulforhodamine B assay; assay type: functional; conditions: U-251, 48 h, read-out: Activity; outline: as §3
SF-295 = experiment: Growth inhibition of human SF295 cells assessed as cell growth at 10 uM after 48 hrs by sulforhodamine B assay; assay type: functional; conditions: SF-295, 48 h, read-out: Activity; outline: as §2
HCT-15 = experiment: Growth inhibition of human HCT15 cells assessed as cell growth at 10 uM after 48 hrs by sulforhodamine B assay; assay type: functional; conditions: HCT-15, 48 h, read-out: Activity; outline: as §1
HCT-116 [6] = experiment: Growth inhibition of human HCT116 cells assessed as cell growth at 10 uM after 48 hrs by sulforhodamine B assay; assay type: functional; conditions: HCT-116, 48 h, read-out: Activity; outline: as §1
T47D = experiment: Growth inhibition of human T47D cells after 48 hrs by sulforhodamine B assay; assay type: functional
Outline: (§4)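 NCI-60 five-dose screen. Cells were grown in RPMI 1640 with 5% FBS and 2 mM L-glutamine, plated at 5000–40,000 cells/well and incubated 24 h before dosing, with T0 plates TCA-fixed. DMSO stocks were diluted to doses of […] and exposed 48 h at 37 °C, 5% CO2. Cells were fixed with cold TCA (final 10%, 60 min, 4 °C), stained with 0.4% SRB in 1% acetic acid for 10 min, solubilized in 10 mM trizma base and read at 515 nm. GI50 is where 100×(T−T0)/(C−T0)=50.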

[7] = Growth inhibition of human Hs 578T cells after 48 hrs by sulforhodamine B assay; assay type: functional
Outline: (§5)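 NCI-60 screen: cells in RPMI 1640 with 5% FBS and 2 mM glutamine, 5000–40,000 cells/well, preincubated 24 h. Five concentrations (10-fold dilutions; 100 to 0.001 µM) applied for 48 h at 37 °C. TCA fixation, SRB stain, absorbance at 515 nm. Time-zero plates included; GI50 where 100×(T−T0)/(C−T0)=50.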

PC-3 = experiment: Growth inhibition of human PC3 cells after 48 hrs by sulforhodamine B assay; assay type: functional; conditions: PC-3, 48 h
Outline: (§6)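 NCI-60 panel cells grown in RPMI 1640 with 5% FBS and 2 mM L-glutamine, seeded at 5000–40,000 cells/well and preincubated 24 h. Five 10-fold dilutions (0.001–100 µM) from DMSO stocks were added for 48 h at 37 °C. Adherent cells were fixed with cold TCA (10% final) for 60 min at 4 °C, stained with 0.4% SRB, and read at 515 nm. GI50 was set where 100×(T−T0)/(C−T0)=50.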

TK-10 = experiment: Growth inhibition of human TK10 cells after 48 hrs by sulforhodamine B assay; assay type: functional; conditions: TK-10, 48 h; outline: as §4
RXF 393 = experiment: Growth inhibition of human RXF393 cells after 48 hrs by sulforhodamine B assay; assay type: functional; conditions: RXF 393, 48 h; outline: as §6
SN12C = experiment: Growth inhibition of human SN12C cells after 48 hrs by sulforhodamine B assay; assay type: functional; outline: as §4
[8] = Growth inhibition of human NCI-ADR-RES cells after 48 hrs by sulforhodamine B assay; assay type: functional; outline: as §6
UACC-62 [9] = experiment: Growth inhibition of human UACC62 cells after 48 hrs by sulforhodamine B assay; assay type: functional; conditions: UACC-62, 48 h; outline: as §4
M14 = experiment: Growth inhibition of human M14 cells after 48 hrs by sulforhodamine B assay; assay type: functional; conditions: M14, 48 h; outline: as §5
LOX IMVI = experiment: Growth inhibition of human LOXIMVI cells after 48 hrs by sulforhodamine B assay; assay type: functional; outline: as §5
HCT-116 [10] = experiment: Growth inhibition of human HCT116 cells after 48 hrs by sulforhodamine B assay; assay type: functional; conditions: HCT-116, 48 h; outline: as §5
NCI-H23 = experiment: Growth inhibition of human NCI-H23 cells after 48 hrs by sulforhodamine B assay; assay type: functional; conditions: NCI-H23, 48 h; outline: as §6
HOP-62 = experiment: Growth inhibition of human HOP62 cells after 48 hrs by sulforhodamine B assay; assay type: functional; conditions: HOP-62, 48 h; outline: as §5
MOLT-4 = experiment: Growth inhibition of human MOLT4 cells after 48 hrs by sulforhodamine B assay; assay type: functional; conditions: MOLT-4, 48 h
Outline: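 NCI-60 suspension lines in RPMI 1640 with 5% FBS and 2 mM L-glutamine, preincubated 24 h. A five-concentration 10-fold series (0.001–100 µM) was given for 48 h at 37 °C. Settled cells were fixed with 80% TCA (16% final), stained with SRB, and read at 515 nm. GI50 was taken where 100×(T−T0)/(C−T0)=50, with T0 plates fixed at drug addition.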

Row | SMILES | growth at 10 µM (MCF7 [3]) [%] | growth at 10 µM (786-0) [%] | growth at 10 µM [4] [%] | growth at 10 µM (OVCAR-3) [%] | growth at 10 µM (U-251) [%] | growth at 10 µM (SF-295) [%] | growth at 10 µM (HCT-15) [%] | growth at 10 µM (HCT-116 [6]) [%] | GI50 (T47D) [µM] | GI50 [7] [µM] | GI50 (PC-3) [µM] | GI50 (TK-10) [µM] | GI50 (RXF 393) [µM] | GI50 (SN12C) [µM] | GI50 [8] [µM] | GI50 (UACC-62 [9]) [µM] | GI50 (M14) [µM] | GI50 (LOX IMVI) [µM] | GI50 (HCT-116 [10]) [µM] | GI50 (NCI-H23) [µM] | other results
1 | CC(C)=CCC/C(C)=C/CC/C(C)=C/CC[C@]1(C)CCc2c3c(cc(C)c2O1)OCN(CCCCCCCCO)C3 | -93.3 | -95.3 | 18.7 | -85.4 | -95.8 | -83.8 | -10.9 | -100 | 3.94 | 0.938 | 1.51 | 4.64 | 0.551 | 1.54 | 3.37 | 4.79 | 1.14 | 0.622 | 0.597 | 4.4 | IC50 (MCF7 [1]): > 20 µM; growth at 10 µM [2]: 12%; growth at 10 µM (UACC-62 [5]): -15.3%; GI50 (HOP-62): 2.7 µM; GI50 (MOLT-4): 0.996 µM
2 | CC(C)=CCC/C(C)=C/CC/C(C)=C/CC[C@]1(C)CCc2c3c(cc(C)c2O1)OCN(C1CCN(Cc2ccccc2)CC1)C3 | -36 | 24.1 | 62.9 | -47.9 | -66.6 | 93.2 | 86.4 | -81.9 | 2.18 | 1.51 | 0.581 | 1.71 | 1.22 | 1.46 | 2.56 | 1.48 | 1.89 | 0.337 | 0.576 | 1.51 | growth at 10 µM [2]: -6.43%; growth at 10 µM (UACC-62 [5]): 93.6%; GI50 (HOP-62): 1.82 µM; GI50 (MOLT-4): 0.237 µM
3 | CC(C)=CCC/C(C)=C/CC/C(C)=C/CC[C@]1(C)CCc2c3c(cc(C)c2O1)OCN(CCCCCCO)C3 | -90.4 | -98 | -64.1 | -61.6 | -91.9 | -74.7 | 5.75 | -97.3 | 1.76 | 0.814 | 1.24 | 2.54 | 0.546 | 2.06 | 1.13 | 4.85 | 0.979 | 0.636 | 0.659 | 4.57 | IC50 (MCF7 [1]): > 20 µM; growth at 10 µM [2]: 29.8%; growth at 10 µM (UACC-62 [5]): 75.8%; GI50 (HOP-62): 0.877 µM; GI50 (MOLT-4): 0.835 µM
4 | CC(C)=CCC/C(C)=C/CC/C(C)=C/CC[C@]1(C)CCc2c3c(cc(C)c2O1)OCN(CCc1ccc(O)cc1)C3 | -86.3 | 69 | 37.5 | 36.4 | -32 | 102 | 80.4 | -58.2 | 6.06 | 6.29 | 5.07 | 5.56 | 3.34 | 4.9 | 5.93 | 6.01 | 6.66 | 2.09 | 3.88 | 6.82 | IC50 (MCF7 [1]): 18.2 µM; growth at 10 µM [2]: -6.12%; GI50 (HOP-62): 5.66 µM; GI50 (MOLT-4): 2.42 µM
5 | COc1ccc(CCN2COc3cc(C)c4c(c3C2)CC[C@@](C)(CC/C=C(\C)CC/C=C(\C)CCC=C(C)C)O4)cc1OC | -65.7 | 49.3 | 49.1 | -22.9 | -71.3 | 99.2 | 57.4 | -84 | 1.94 | 2.3 | 1.87 | 3.08 | 1.36 | 1.63 | 2.02 | 1.64 | 1.79 | 1.77 | 1.76 | 1.85 | growth at 10 µM (UACC-62 [5]): 91.7%; GI50 (HOP-62): 1.76 µM; GI50 (MOLT-4): 2.32 µM
